The values that follow come from paper PMC9159088 (Chemical Science, 2022).

Structures are written as SMILES.

Data set [1] concerns the target T1, human Golgi α-mannosidase II (α-hGMII) (Homo sapiens, UniProt Q16706).
T1 sequence (Q16706 1-1144): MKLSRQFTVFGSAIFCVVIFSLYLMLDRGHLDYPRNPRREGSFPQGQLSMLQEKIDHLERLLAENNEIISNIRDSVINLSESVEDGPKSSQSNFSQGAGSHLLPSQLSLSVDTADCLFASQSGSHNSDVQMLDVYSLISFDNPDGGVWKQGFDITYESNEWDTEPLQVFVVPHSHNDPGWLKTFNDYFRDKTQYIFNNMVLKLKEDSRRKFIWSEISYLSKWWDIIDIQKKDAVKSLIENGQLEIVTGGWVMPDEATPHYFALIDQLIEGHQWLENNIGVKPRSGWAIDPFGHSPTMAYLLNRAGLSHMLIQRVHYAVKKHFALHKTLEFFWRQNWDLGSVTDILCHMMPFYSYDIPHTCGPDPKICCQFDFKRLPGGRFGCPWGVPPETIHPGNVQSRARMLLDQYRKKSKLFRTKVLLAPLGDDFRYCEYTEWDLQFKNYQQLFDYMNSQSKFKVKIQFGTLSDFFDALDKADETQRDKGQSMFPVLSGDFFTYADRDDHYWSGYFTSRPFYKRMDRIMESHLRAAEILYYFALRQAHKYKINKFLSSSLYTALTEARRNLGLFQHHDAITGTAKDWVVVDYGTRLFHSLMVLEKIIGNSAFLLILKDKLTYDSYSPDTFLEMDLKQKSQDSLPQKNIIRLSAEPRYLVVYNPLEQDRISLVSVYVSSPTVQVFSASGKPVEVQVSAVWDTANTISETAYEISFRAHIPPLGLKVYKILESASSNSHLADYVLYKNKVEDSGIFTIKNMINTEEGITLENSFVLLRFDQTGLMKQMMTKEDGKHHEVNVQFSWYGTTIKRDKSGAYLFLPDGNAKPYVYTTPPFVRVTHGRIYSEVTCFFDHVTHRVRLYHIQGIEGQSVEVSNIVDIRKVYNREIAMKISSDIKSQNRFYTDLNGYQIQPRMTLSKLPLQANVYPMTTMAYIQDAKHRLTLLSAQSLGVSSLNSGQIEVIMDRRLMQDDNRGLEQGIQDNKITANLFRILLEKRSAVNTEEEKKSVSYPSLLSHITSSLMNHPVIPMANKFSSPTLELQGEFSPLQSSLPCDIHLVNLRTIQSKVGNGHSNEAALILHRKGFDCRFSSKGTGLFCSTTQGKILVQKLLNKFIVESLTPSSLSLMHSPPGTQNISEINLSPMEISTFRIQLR
Kind of data set: 4-MU-based enzyme inhibition study, wild-type α-hGMII. The format is biochemical. Particulars: SI = (α-hLM Ki)/(α-hGMII Ki), Man-α-4MU substrate.

Another data set deals with T2, α-hGMII (Homo sapiens, UniProt Q16706).
T2 sequence (Q16706 1-1144): T1 sequence (Q16706 1-1144)
Kind of data set: Glycan-based. The format is biochemical. The note with it: SI = (α-hLM IC50)/(α-hGMII IC50), oligosaccharide substrates. In a few lines: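 The substrate for human Golgi α-mannosidase II was 2-aminobenzamide-labelled GlcNAcMan5GlcNAc2 (GlcNAcMan5-2AB), with LNnT-2AB as internal standard. Enzyme, substrate and test compound (0, 0.3, 0.1, 0.03 μM) were incubated 24 h at 37 °C. Remaining substrate was measured by UPLC fluorescence as the peak area ratio of substrate to internal standard. Ki was taken from a Lineweaver–Burk plot. SI used lysosomal α-mannosidase IC50, run the same way with Man5-2AB substrate and NA2-2AB standard.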

Data set [2] concerns human normal fibroblast (08C0015). Description: Cell based selectivity assay. Particulars: 08C0015, 24 h treatment.
The next data set deals with Huh7 xenograft tumors. Kind of data set: Mice xenograft model of HCC. Particulars: 30 mg kg−1 ip. twice a week. It counts as in vivo, NOD-SCID mice.
A further data set is described as follows: Serum biochemistry assay. It counts as in vivo, NOD-SCID mice. Particulars: 30 mg kg−1 ip. twice a week. The gist of the method: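 Huh7 cells (5 × 106) implanted subcutaneously into left and right flanks of NOD-SCID mice. From day 7 after inoculation, test compound or reference drug given ip at 30 mg kg−1 twice a week for 34 days; bodyweight monitored. Serum AST, ALT, total bilirubin, creatinine and BUN measured for hepatorenal toxicity; significance set at P < 0.05.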

Regarding `O[C@H]1[C@H]2[C@H](O)CCCN2C[C@H]1O` [sw, swainsonine], in data set [1], the “SI: selectivity index” value was found to be 4.6. The “SI: selectivity index (glycan based)” value at α-hGMII is on record as 5. For the same compound, the “increase of relative intensity of overall Man2-9GlcNAc compared to the control group” value in data set [2] is on record as “about 5 fold”.

Consider `CNC(=O)c1cc(Oc2ccc(NC(=O)Nc3ccc(Cl)c(C(F)(F)F)c3)cc2)ccn1` [Sorafenib, sorafenib], for which the “signs of harm / body weight during treatment” value with Huh7 xenograft tumors was “neither mice injected with 8b-3 nor sorafenib exhibited signs of harm or decreased body weight”. The “tumor growth compared to the control” value with Huh7 xenograft tumors (P < 0.05) is recorded as “significant reduction in tumor growth”. Also, the “side effects (hepatotoxicity and nephrotoxicity)” value in the data set “Serum biochemistry assay” is “no serious side effects including hepatotoxicity and nephrotoxicity were observed”.
